Source: PubChem BioAssay (Johns Hopkins Ion Channel Center)
KCNK3 inh = human KCNK3 channel inhibitors, primary screen, CHO cells, FluxOR thallium flux, B-score; Potassium channel subfamily K member 3 (Homo sapiens), O14649; FluxOR fluorescence; stronger effect = lower value; B-score at 10 µM; 340,000 tested, 0.84% active;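 active means B-score under library mean minus 4 SD, starting fluorescence ratio at most library mean plus 5 SD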;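 further: more negative B-score means stronger inhibition of thallium flux through KCNK3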
hERG rescue = hERG rescue from dofetilide block, primary screen, cell-based, CHO-hERG, FluxOR thallium flux, dofetilide IC70; Voltage-gated inwardly rectifying potassium channel KCNH2 (Homo sapiens), Q12809; activation (rescue from dofetilide block), less the hit threshold, % at 10 µM; dofetilide IC70 present; 310,000 tested, 0.51% active;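 active means activation above the mean of controls blocked by dofetilide plus 5 SD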;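 further: thallium influx through hERG after potassium depolarization seen as dye fluorescence rise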
KCNQ1 pot = potentiators or activators of KCNQ1 channel, primary screen, cell-based, thallium flux, high-throughput; Potassium voltage-gated channel subfamily KQT member 1 (Homo sapiens), P51787; CHO-K1 KCNQ1, thallium flux FluxOR fluorescence; stronger effect = higher value; B-score at 10 µM; 310,000 tested, 0.35% active;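 active means fluorescence ratio B-score, a plate-corrected score, at least three library SD, with initial intensity B-score within 5 SD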
Target sequence (P51787 whole entry, looked up): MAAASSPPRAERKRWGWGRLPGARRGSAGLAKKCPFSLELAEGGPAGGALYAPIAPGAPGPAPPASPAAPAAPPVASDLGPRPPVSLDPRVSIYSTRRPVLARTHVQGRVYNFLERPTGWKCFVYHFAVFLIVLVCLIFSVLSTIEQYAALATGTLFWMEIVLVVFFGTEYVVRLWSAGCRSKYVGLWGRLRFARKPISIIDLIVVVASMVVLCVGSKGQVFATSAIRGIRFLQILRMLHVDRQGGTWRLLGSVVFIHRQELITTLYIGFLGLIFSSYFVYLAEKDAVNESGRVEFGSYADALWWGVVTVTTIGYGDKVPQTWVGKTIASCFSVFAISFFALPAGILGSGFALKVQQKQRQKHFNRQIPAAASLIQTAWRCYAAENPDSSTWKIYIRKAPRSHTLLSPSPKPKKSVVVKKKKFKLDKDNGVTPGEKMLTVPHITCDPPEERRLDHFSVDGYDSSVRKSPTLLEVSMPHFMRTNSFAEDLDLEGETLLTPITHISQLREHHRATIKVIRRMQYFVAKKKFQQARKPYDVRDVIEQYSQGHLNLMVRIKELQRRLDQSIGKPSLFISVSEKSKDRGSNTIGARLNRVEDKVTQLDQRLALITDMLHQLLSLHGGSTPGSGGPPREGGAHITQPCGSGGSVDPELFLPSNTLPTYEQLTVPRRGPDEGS
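Doses: Single concentration per compound, DMSO matched to controls | Test system: KCNQ1-transfected CHO-K1 cells | Timing: 90 min dye loading and 20 min compound exposure, both at room temperature | Measured by: Kinetic FluxOR thallium fluorescence, 10-s 1-Hz baseline, 110-s post-stimulus read | Medium: Assay buffer with matched DMSO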
KCNK9 inh = KCNK9 potassium channel inhibitors, primary screen, HEK293 cells, thallium flux; Potassium channel subfamily K member 9 (Homo sapiens), Q9NPC2; FluxOR thallium flux fluorescence; stronger effect = lower value; B-score at 10 µM; 310,000 tested, 1.2% active; AID 488922, 2010;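 active means ratio B-score over 3 SD below the library mean, with starting fluorescence within 5 SD of its mean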;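 further: negative B-score means less thallium flux so channel inhibition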
KCNQ1 block = inhibitors of human KCNQ1 channel, primary screen, cell-based, thallium flux, high-throughput. Potassium voltage-gated channel subfamily KQT member 1 (Homo sapiens), P51787. CHO-K1 KCNQ1, FluxOR thallium flux fluorescence; stronger effect = higher value. B-score at 10 µM. 310,000 tested, 1.3% active;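 active means compounds whose thallium flux B-score, printed positive for inhibition, exceeds three library SD while starting fluorescence stays within three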;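 further: channel opened by potassium depolarization with thallium stimulus after 20 min compound exposure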
KCNK3 inh conf = retest of human KCNK3 channel inhibitors, confirmation, CHO cells, FluxOR thallium flux, triplicate; shares compounds with KCNK3 inh; ratio percent of control, % at 10 µM; FluxOR fluorescence; 0% buffer, 100% carvedilol maximal block; AID 651638, 2012; 2,400 tested, 99% active;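 active means ratio percent of control, averaged over triplicates, above buffer control mean plus 5 SD, cut at about 64% in these data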;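 further: ratio is the fluorescence rise from min to max over baseline after thallium stimulus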
KCNK3 uninduced = thallium flux inhibition in non-induced cells, primary screen, counter-screen for KCNK3 inhibitor project, cell-based, non-induced KCNK3 line, FluxOR thallium, triplicate | 2,400 tested, 40% active | thallium flux ratio (lower = more inhibition) at 10 µM | AID 651747, 2012 | non-induced KCNK3 parental cells; stronger effect = lower value | shares compounds with KCNK3 inh;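 active means thallium flux ratio, averaged over three wells, more than 5 SD below the buffer control mean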;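 further: host cells are CHO cells without KCNK3 induction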
Each line names hits and unclear results; the compound was inactive in the other large screens (follow-up assays come after a bar, where shown). Only some compounds are listed: those with a hit (about 3.1% of all), similar ones and a draw of the others.

COc1ccc(CCN(Cc2nc(-c3ccccc3)no2)Cc2nc(-c3ccccc3)no2)cc1OC	KCNK3 inh -9.2 | KCNK3 inh conf 92 | KCNK3 uninduced inactive
CCCC(=O)Nc1sc2c(c1C(=O)OCC)CC(C)(C)OC2	none
Cc1nnc(SCC(=O)Nc2nsc(-c3ccc(C(C)(C)C)cc3)n2)s1	KCNK3 inh -9.9 | KCNK3 inh conf 102 | KCNK3 uninduced inactive
CCCN=C1CC(C)(C)CC(=O)/C1=C(/O)CCC	KCNK3 inh -9 | KCNK3 inh conf 99 | KCNK3 uninduced inactive
O=C(O)c1ccc(CSc2nc(-c3ccc(Cl)cc3)cc(C(F)(F)F)n2)cc1	none
CCOc1cc(/C=C/C(=O)OCC(=O)NCC2CCCO2)cc(Cl)c1OC (stereo not given)	none (no result: hERG rescue, KCNQ1 pot, KCNK9 inh, KCNQ1 block)
c1ccc(-c2nc(N3CCCCCC3)nc(-n3ccnc3)n2)cc1	KCNK3 inh -10, KCNK9 inh -7 | KCNK3 inh conf 122 | KCNK3 uninduced inactive
CCOc1cc(C(=S)N2CCOCC2)ccc1OC(=O)c1cccc(C)c1	KCNK3 inh -9.1 | KCNK3 inh conf 114 | KCNK3 uninduced inactive
COc1ccc(C)cc1NC(=O)c1cc2ccccc2cc1OCC(=O)NCc1ccco1	KCNK3 inh -14 | KCNK3 inh conf 109 | KCNK3 uninduced inactive
CCOc1c2ccccc2nn1CCO	none (no result: hERG rescue, KCNQ1 pot, KCNK9 inh, KCNQ1 block)
Cc1ccc(CSc2nc3c(c(N(C)C)n2)CCCC3)cc1	KCNK3 inh -8.9 | KCNK3 inh conf 139 | KCNK3 uninduced 0.12
COC(=O)c1cccc(N2C(=O)C(Cl)=C(N3CCOCC3)C2=O)c1	KCNK3 inh -9.7 | KCNK3 inh conf 67 | KCNK3 uninduced inactive
OC1(c2ccc(OC(F)F)cc2)CSC(=Nc2cccnc2)N1Cc1ccco1 (stereo not given)	KCNK3 inh -11.4 | KCNK3 inh conf 96.7 | KCNK3 uninduced inactive
CC(=O)c1ccc(S(=O)(=O)N2CCN(C(=O)c3cccc(S(=O)(=O)N4CC(C)OC(C)C4)c3)CC2)cc1 (stereo not given)	none (no result: hERG rescue, KCNQ1 pot, KCNK9 inh, KCNQ1 block)
COc1ccc(S(=O)(=O)n2nc(C)c(S(=O)(=O)N3CCOCC3)c2C)cc1OC	none (no result: KCNK3 inh)
O=C(NCCc1ccc(Cl)cc1)C1=CC=CN2CCS(=O)(=O)N=C12	none (no result: hERG rescue, KCNQ1 pot, KCNK9 inh, KCNQ1 block)
COc1ccccc1CNS(=O)(=O)c1ccc2c(c1)CC(C)N2C(=O)C1CCC1 (stereo not given)	none
Cc1nc(Nc2ccc3c(c2)OCCO3)c2oc3ccccc3c2n1	none
CC1CCCCC1NC(=O)c1ccc2c(c1)[nH]c(=O)n2C1CCCC1 (stereo not given)	KCNK3 inh -9.5 | KCNK3 inh conf 105 | KCNK3 uninduced inactive
Cc1oc(C)c2c(=O)ccc3c(c12)OC(N)=C(C#N)C3c1ccccc1 (stereo not given)	none
O=C(Cc1ccc(Cl)cc1)NNC1CC(=O)N(c2ccc3ccccc3c2)C1=O (stereo not given)	none
Cn1c(=O)n(CCCOc2ccc(Cl)cc2)c2ccccc21	KCNK3 inh -8.7 | KCNK3 inh conf 100 | KCNK3 uninduced inactive
COc1ccc(CN2CCN(CCc3ccccc3)C(CCO)C2)c(Cl)c1OC (stereo not given)	KCNK3 inh -9.9 | KCNK3 inh conf 85 | KCNK3 uninduced inactive
OC1(c2ccc(F)cc2)CSC(=Nc2cccnc2)N1Cc1ccco1 (stereo not given)	none
O=C1C(Cl)=C(N2CCOCC2)C(=O)N1c1cccc(C(F)(F)F)c1	none
CN1CCN(S(=O)(=O)c2cccc(S(=O)(=O)c3cccc(S(=O)(=O)N4CCN(C)CC4)c3)c2)CC1	none
Clc1ccc(OCCn2ccnc2)c(Cl)c1	none
COc1cc(C)ccc1OCCOc1cc(C)ccc1Cl	KCNK3 inh -8.72 | KCNK3 inh conf 88.3 | KCNK3 uninduced inactive
